Test results taken from ChEMBL document CHEMBL2346629, “Discovery and characterization of novel allosteric FAK inhibitors” (Eur J Med Chem, 2013).

Tests used:
[1] = target: Serine/threonine-protein kinase PAK 3 (Homo sapiens) (UniProt O75914); assay: Inhibition of PAK3 (unknown origin) using [gamma-33P]ATP assessed as residual activity at 3 uM
[2] = target: Mitogen-activated protein kinase 13 (Homo sapiens) (UniProt O15264); assay: Inhibition of P38d (unknown origin) using [gamma-33P]ATP assessed as residual activity at 3 uM
Sequence of Mitogen-activated protein kinase 13 (Homo sapiens) (O15264 whole entry): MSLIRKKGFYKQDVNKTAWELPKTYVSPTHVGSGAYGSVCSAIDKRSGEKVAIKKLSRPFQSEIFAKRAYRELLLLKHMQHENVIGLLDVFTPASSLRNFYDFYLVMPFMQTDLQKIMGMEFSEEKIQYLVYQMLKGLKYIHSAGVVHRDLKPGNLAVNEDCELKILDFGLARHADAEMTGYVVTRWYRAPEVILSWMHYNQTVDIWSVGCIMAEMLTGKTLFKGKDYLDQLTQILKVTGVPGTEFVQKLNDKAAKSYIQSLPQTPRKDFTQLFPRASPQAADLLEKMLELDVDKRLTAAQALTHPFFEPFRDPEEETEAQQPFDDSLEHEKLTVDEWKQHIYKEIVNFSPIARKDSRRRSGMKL

[3] = target: Serine/threonine-protein kinase Nek9 (Homo sapiens) (UniProt Q8TD19); assay: Inhibition of NEK9 (unknown origin) using [gamma-33P]ATP assessed as residual activity at 3 uM
[4] = target: Serine/threonine-protein kinase 4 (Homo sapiens) (UniProt Q13043); assay: Inhibition of MST1 (unknown origin) using [gamma-33P]ATP assessed as residual activity at 3 uM
[5] = target: MAP kinase-interacting serine/threonine-protein kinase 2 (Homo sapiens) (UniProt Q9HBH9); assay: Inhibition of MNK2 (unknown origin) using [gamma-33P]ATP assessed as residual activity at 3 uM
Sequence of MAP kinase-interacting serine/threonine-protein kinase 2 (Homo sapiens) (Q9HBH9 whole entry, looked up): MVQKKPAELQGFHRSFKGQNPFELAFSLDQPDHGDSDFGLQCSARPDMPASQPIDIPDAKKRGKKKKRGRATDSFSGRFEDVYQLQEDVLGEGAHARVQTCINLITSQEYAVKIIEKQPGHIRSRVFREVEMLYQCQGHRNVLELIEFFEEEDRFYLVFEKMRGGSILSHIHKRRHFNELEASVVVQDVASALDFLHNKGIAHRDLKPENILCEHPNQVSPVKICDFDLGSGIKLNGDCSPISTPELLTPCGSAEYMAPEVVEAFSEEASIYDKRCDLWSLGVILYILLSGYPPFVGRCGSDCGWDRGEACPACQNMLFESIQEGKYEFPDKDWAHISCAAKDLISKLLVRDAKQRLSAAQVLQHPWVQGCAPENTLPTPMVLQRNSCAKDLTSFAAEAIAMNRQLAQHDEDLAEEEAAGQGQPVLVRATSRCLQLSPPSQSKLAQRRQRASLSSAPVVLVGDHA

[6] = target: Dual specificity protein kinase CLK1 (Homo sapiens) (UniProt P49759); assay: Inhibition of CLK1 CD (unknown origin) using [gamma-33P]ATP assessed as residual activity at 3 uM
Sequence of Dual specificity protein kinase CLK1 (Homo sapiens) (P49759 whole entry, looked up): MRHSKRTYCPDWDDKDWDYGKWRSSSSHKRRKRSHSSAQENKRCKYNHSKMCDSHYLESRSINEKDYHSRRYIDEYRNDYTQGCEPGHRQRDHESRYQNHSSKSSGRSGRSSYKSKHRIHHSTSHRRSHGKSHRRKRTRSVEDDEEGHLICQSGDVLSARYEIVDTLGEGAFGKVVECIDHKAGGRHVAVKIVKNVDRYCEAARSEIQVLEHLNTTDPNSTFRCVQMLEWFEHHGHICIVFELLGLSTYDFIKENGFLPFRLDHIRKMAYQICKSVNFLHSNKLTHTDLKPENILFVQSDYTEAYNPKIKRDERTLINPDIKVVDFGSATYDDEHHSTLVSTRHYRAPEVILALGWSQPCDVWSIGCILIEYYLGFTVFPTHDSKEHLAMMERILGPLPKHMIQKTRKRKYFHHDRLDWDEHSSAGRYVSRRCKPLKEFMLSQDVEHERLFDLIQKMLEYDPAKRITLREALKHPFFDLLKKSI
Method in brief: (§1)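 Reaction Biology HotSpot radiometric profiling panel of 288 kinases (261 wild-type, 27 mutant). Kinase activity was read out by incorporation of [γ-33P]ATP.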

[7] = target: Casein kinase II subunit alpha' (Homo sapiens) (UniProt P19784); assay: Inhibition of CK2a2 (unknown origin) using [gamma-33P]ATP assessed as residual activity at 3 uM; method in brief: as §1
Sequence of Casein kinase II subunit alpha' (Homo sapiens) (P19784 whole entry, looked up): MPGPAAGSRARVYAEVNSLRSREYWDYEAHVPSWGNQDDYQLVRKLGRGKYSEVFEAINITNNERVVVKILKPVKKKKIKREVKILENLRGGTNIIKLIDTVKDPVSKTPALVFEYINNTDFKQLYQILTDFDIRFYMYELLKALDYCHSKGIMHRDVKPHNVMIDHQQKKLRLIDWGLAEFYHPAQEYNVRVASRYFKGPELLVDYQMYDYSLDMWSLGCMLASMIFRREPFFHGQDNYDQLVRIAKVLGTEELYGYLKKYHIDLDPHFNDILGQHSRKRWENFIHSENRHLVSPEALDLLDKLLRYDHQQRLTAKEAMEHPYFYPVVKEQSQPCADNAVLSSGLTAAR

[8] = target: Serine/threonine-protein kinase Chk2 (Homo sapiens, UniProt O96017); assay: Inhibition of CHK2 (unknown origin) using [gamma-33P]ATP assessed as residual activity at 3 uM
[9] = target: Cyclin-dependent kinase 7/ cyclin H (Homo sapiens) (UniProt P51946+P50613); assay: Inhibition of CDK7/cyclin H/MNAT1 (unknown origin) using [gamma-33P]ATP assessed as residual activity at 3 uM; type: protein-complex assay
Method in brief: (§2)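 Radiometric profiling across 288 kinases (261 wild-type, 27 mutant), run as an outsourced service. Inhibition read out as [gamma-33P]ATP incorporation into substrate.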

[10] = target: Serine/threonine-protein kinase BRSK2 (Homo sapiens) (UniProt Q8IWQ3); assay: Inhibition of BRSK2 (unknown origin) using [gamma-33P]ATP assessed as residual activity at 3 uM; method in brief: as §2
[11] = target: Protein-tyrosine kinase 6 (Homo sapiens) (UniProt Q13882); assay: Inhibition of BRK (unknown origin) using [gamma-33P]ATP assessed as residual activity at 3 uM; method in brief: as §2
[12] = target: Cytoplasmic tyrosine-protein kinase BMX (Homo sapiens) (UniProt P51813); assay: Inhibition of BMX (unknown origin) using [gamma-33P]ATP assessed as residual activity at 3 uM; method in brief: as §2
[13] = tested on: Serine/threonine-protein kinase Chk2 (Homo sapiens), O96017 [I157T]; assay: Inhibition of CHK2 I157T mutant (unknown origin) using [gamma-33P]ATP assessed as residual activity at 3 uM
[14] = target: Tyrosine-protein kinase Lyn (Homo sapiens) (UniProt P07948); assay: Inhibition of LYN (unknown origin) using [gamma-33P]ATP assessed as residual activity at 3 uM
Method in brief: (§3)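 Radiometric kinase profiling service covering 288 kinases (261 wild-type, 27 mutant). Inhibition was read as incorporation from [γ-³³P]ATP.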

[15] = target: NUAK family SNF1-like kinase 1 (Homo sapiens) (UniProt O60285); assay: Inhibition of ARK5 (unknown origin) using [gamma-33P]ATP assessed as residual activity at 3 uM; method in brief: as §2
[16] = target: Tyrosine-protein kinase ABL2 (Homo sapiens) (UniProt P42684); assay: Inhibition of ABL2 (unknown origin) using [gamma-33P]ATP assessed as residual activity at 3 uM; method in brief: as §2
[17] = target: Mitogen-activated protein kinase kinase kinase 20 (Homo sapiens) (UniProt Q9NYL2); assay: Inhibition of ZAK (unknown origin) using [gamma-33P]ATP assessed as residual activity at 3 uM
Sequence of Mitogen-activated protein kinase kinase kinase 20 (Homo sapiens) (Q9NYL2 2-800 limits assumed): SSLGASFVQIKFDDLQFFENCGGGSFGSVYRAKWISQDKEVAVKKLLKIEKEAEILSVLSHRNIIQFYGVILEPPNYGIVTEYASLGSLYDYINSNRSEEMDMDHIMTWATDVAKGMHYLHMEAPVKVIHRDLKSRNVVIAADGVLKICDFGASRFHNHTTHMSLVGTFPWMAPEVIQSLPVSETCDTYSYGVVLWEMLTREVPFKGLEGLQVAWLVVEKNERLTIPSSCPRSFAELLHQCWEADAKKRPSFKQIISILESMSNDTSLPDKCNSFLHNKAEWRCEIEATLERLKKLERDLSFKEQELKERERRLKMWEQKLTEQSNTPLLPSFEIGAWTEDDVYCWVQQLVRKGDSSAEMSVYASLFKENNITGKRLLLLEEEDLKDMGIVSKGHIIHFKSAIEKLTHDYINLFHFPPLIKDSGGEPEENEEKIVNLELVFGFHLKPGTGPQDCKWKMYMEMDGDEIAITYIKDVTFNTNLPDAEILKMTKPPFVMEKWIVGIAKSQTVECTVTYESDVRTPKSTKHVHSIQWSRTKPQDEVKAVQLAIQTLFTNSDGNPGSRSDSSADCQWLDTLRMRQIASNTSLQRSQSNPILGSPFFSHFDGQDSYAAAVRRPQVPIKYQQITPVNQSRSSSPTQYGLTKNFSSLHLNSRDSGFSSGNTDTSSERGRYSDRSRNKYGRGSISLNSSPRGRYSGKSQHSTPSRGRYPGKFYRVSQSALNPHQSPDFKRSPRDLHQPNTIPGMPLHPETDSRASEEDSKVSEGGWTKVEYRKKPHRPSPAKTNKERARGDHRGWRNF

[18] = target: Testis-specific serine/threonine-protein kinase 2 (Homo sapiens) (UniProt Q96PF2); assay: Inhibition of TSSK2 (unknown origin) using [gamma-33P]ATP assessed as residual activity at 3 uM
[19] = target: Angiopoietin-1 receptor (Homo sapiens) (UniProt Q02763); assay: Inhibition of TIE2 (unknown origin) using [gamma-33P]ATP assessed as residual activity at 3 uM
[20] = target: Serine/threonine-protein kinase TAO2 (Homo sapiens) (UniProt Q9UL54); assay: Inhibition of TAOK2 (unknown origin) using [gamma-33P]ATP assessed as residual activity at 3 uM
[21] = target: Tyrosine-protein kinase SYK (Homo sapiens) (UniProt P43405); assay: Inhibition of SYK (unknown origin) using [gamma-33P]ATP assessed as residual activity at 3 uM
[22] = target: SRSF protein kinase 1 (Homo sapiens) (UniProt Q96SB4); assay: Inhibition of SRPK1 (unknown origin) using [gamma-33P]ATP assessed as residual activity at 3 uM
Sequence of SRSF protein kinase 1 (Homo sapiens) (Q96SB4 whole entry): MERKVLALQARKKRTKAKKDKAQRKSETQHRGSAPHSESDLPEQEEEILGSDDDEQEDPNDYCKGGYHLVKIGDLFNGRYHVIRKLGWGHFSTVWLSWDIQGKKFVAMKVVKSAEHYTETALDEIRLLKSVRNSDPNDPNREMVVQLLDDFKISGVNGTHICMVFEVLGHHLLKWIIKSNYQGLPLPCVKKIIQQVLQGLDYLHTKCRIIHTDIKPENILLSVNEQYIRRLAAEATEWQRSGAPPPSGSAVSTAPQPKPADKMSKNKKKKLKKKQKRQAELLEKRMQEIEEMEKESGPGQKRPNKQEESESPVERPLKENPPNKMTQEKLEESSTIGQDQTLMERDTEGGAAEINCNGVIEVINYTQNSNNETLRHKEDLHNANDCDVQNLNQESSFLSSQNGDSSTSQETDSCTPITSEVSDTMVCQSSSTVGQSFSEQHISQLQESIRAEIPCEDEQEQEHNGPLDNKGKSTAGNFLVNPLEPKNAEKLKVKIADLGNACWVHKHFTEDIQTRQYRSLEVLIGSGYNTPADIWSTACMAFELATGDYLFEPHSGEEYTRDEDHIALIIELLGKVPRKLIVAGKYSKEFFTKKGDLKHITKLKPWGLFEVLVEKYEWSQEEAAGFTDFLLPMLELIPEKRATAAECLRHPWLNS

[23] = target: Macrophage-stimulating protein receptor (Homo sapiens) (UniProt Q04912); assay: Inhibition of RON (unknown origin) using [gamma-33P]ATP assessed as residual activity at 3 uM
[24] = target: Insulin-like growth factor 1 receptor (Homo sapiens) (UniProt P08069); assay: Inhibition of IGF-1R (unknown origin) using [gamma-33P]ATP assessed as residual activity at 3 uM; method in brief: as §3
[25] = target: Tyrosine-protein kinase FRK (Homo sapiens) (UniProt P42685); assay: Inhibition of FRK (unknown origin) using [gamma-33P]ATP assessed as residual activity at 3 uM; method in brief: as §3
[26] = target: Ephrin type-B receptor 4 (Homo sapiens) (UniProt P54760); assay: Inhibition of EPHB4 (unknown origin) using [gamma-33P]ATP assessed as residual activity at 3 uM; method in brief: as §1
Sequence of Ephrin type-B receptor 4 (Homo sapiens) (P54760 whole entry): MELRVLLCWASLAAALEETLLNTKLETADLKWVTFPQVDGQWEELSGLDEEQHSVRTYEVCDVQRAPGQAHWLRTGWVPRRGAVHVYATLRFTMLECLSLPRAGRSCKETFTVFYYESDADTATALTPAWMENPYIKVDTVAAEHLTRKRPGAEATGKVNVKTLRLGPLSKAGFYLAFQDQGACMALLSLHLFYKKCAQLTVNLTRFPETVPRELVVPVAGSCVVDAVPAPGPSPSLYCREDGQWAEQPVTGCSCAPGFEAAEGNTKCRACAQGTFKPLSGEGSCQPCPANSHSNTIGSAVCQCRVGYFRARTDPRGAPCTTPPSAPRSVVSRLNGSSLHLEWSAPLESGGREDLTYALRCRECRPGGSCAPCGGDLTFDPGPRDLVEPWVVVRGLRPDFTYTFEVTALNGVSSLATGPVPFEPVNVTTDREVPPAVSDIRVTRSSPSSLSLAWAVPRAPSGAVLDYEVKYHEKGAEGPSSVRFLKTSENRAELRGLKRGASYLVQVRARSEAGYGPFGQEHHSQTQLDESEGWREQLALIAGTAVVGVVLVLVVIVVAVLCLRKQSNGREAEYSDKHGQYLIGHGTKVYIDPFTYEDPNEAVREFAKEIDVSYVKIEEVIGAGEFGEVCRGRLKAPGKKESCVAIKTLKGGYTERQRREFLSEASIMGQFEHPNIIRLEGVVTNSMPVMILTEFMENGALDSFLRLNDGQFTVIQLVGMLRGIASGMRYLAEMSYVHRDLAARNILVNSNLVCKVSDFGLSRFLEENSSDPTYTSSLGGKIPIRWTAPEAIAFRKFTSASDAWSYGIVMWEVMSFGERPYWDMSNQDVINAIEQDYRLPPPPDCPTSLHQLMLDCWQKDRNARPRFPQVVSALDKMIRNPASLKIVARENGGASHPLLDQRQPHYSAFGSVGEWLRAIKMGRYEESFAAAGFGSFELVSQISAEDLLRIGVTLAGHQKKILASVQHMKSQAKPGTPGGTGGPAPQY

[27] = target: Ephrin type-B receptor 2 (Homo sapiens) (UniProt P29323); assay: Inhibition of EPHB2 (unknown origin) using [gamma-33P]ATP assessed as residual activity at 3 uM; method in brief: as §1
[28] = target: Ephrin type-A receptor 7 (Homo sapiens) (UniProt Q15375); assay: Inhibition of EPHA7 (unknown origin) using [gamma-33P]ATP assessed as residual activity at 3 uM; method in brief: as §1
[29] = target: Protein kinase C epsilon type (Homo sapiens) (UniProt Q02156); assay: Inhibition of PKCepsilon (unknown origin) using [gamma-33P]ATP assessed as residual activity at 3 uM
[30] = target: Protein kinase C delta type (Homo sapiens) (UniProt Q05655); assay: Inhibition of PKCd (unknown origin) using [gamma-33P]ATP assessed as residual activity at 3 uM
[31] = target: Protein kinase C beta type (Homo sapiens) (UniProt P05771); assay: Inhibition of PKCb1 (unknown origin) using [gamma-33P]ATP assessed as residual activity at 3 uM
Sequence of Protein kinase C beta type (Homo sapiens) (P05771 2-671 limits assumed): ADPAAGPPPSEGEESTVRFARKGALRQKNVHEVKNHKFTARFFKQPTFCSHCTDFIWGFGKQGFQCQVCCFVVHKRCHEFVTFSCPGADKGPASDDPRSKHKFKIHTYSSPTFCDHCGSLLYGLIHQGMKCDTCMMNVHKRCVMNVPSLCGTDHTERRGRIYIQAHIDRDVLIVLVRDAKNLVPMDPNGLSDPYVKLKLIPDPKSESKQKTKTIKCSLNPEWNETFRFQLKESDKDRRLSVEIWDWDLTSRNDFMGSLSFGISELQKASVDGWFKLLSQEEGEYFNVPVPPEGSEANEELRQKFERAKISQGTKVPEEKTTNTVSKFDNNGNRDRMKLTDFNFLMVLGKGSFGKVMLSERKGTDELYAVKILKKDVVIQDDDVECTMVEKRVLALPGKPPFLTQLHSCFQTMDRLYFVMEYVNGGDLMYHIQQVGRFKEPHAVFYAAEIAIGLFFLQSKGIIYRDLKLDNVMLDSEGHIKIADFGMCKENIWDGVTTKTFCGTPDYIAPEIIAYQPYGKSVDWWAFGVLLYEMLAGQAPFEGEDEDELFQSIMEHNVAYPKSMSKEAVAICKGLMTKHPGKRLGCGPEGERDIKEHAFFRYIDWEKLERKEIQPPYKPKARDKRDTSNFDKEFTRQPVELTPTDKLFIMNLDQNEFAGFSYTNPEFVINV

[32] = target: Dual specificity protein kinase CLK4 (Homo sapiens) (UniProt Q9HAZ1); assay: Inhibition of CLK4 (unknown origin) using [gamma-33P]ATP assessed as residual activity at 3 uM; method in brief: as §1

Activity [1]: 95% | Activity [2]: 103% | Activity [4]: 87% | Activity [5]: 89% | Activity [6]: 85% | Activity [7]: 53% | Activity [8]: 50% | Activity [9]: 97% | Activity [10]: 93% | Activity [11]: 73% | Activity [12]: 93% | Activity [13]: 61% | Activity [14]: 78% | Activity [15]: 84% | Activity [16]: 90% | Activity [17]: 96% | Activity [18]: 87% | Activity [19]: 91% | Activity [20]: 100% | Activity [21]: 72% | Activity [22]: 90% | Activity [23]: 98% | Activity [24]: 87% | Activity [25]: 80% | Activity [26]: 78% | Activity [27]: 95% | Activity [28]: 93% | Activity [29]: 97% | Activity [30]: 91% | Activity [31]: 101% | Activity [32]: 51%
Structure (SMILES): CCc1ccc(-c2ccc3c(c2)-c2[nH]ncc2S(=O)(=O)N3C)cc1
Activity [3]: 78%
